The test system of test [1] is HL-60. As to the kind of experiment: Induction of apoptosis in human HL60 cells assessed as morphological changes after 12 hrs by Hoechst 33258 staining based fluorescence microscopy. The format is functional, cell-based. In outline: (§1)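 HL-60 cells were treated for 12 h at 10–30 µM, with 10 µM etoposide as positive control. Cells were fixed in 3% paraformaldehyde for 10 min, then stained with 10 µg/mL Hoechst 33258 for 30 min at 37 °C. Nuclei with condensed or fragmented chromatin were scored as apoptotic, counting ≥500 cells per sample, in triplicate.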

The subject of test [2] is HL-60. As to the kind of experiment: Induction of apoptosis in human HL60 cells at 30 uM after 12 hrs by Hoechst 33258 staining based fluorescence microscopy. The format is functional. In short, it runs like this: as §1
Test [3] concerns HL-60. As to the kind of experiment: Induction of apoptosis in human HL60 cells assessed as fold increase in caspase 8 activation at 10 uM relative to control. The format is functional. In short, it runs like this: (§2)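 HL-60 cells were exposed for 12 h to 1–30 µM. Lysates were made in Hepes pH 7.4/DTT/CHAPS buffer and protein was measured by Bradford. About 20 µg protein was incubated at 37 °C with DEVD-pNA (caspase-3) or IETD-pNA (caspase-8). Net A405 increase was expressed as fold over untreated control, in duplicate.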

The subject of test [4] is HL-60. The test is described as follows: Induction of apoptosis in human HL60 cells assessed as fold increase in caspase 3 activation at 30 uM relative to control. In kind it is functional. In short, it runs like this:
as §2

Test [5] concerns HL-60. The test is described as follows: Cytotoxicity against human HL60 cells after 72 hrs by MTT assay. In kind it is functional, cell-based. To be noted: HL-60, 72 h. In short, it runs like this: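 HL-60 cells kept in RPMI-1640 with 10% heat-inactivated FBS at 37 °C and 5% CO2, resuspended in fresh medium 24 h before treatment. Cells at 1×10^4/well were exposed continuously to a concentration series for 72 h at 37 °C, with final DMSO ≤0.5%. Read-out was MTT reduction at OD 570 nm as % of DMSO control. IC50 was curve-fitted for each experiment; points were triplicates.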
On the technique in general: Tetrazolium dyes change colour on reduction, which living cells bring about.

Test [6] relates to HL-60. The test is described as follows: Induction of apoptosis in human HL60 cells assessed as cytochrome release at 10 uM by Western blot. In kind it is functional, cell-based. In short, it runs like this: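 Exponentially growing HL-60 cells were treated for 6 h. The cytosolic fraction was obtained by hypotonic sucrose-buffer swelling on ice, needle lysis, a 1000g spin, then 105 000g for 45 min at 4 °C. 50 µg cytosolic protein was run on SDS/15% PAGE and immunoblotted with anti-cytochrome c (1:250), with ECL detection.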

Test [7] has as its system HL-60. The test is described as follows: Induction of apoptosis in human HL60 cells assessed as induction of PARP1 cleavage after 24 hrs by Western blot. The format is functional, cell-based. In outline: (§3)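 About 7×10^5 exponentially growing HL-60 cells were treated at 37 °C for 6 or 24 h. Lysates in Hepes/NaCl/NP-40 buffer with protease inhibitors were cleared at 10 000g. 50 µg protein was run on 7.5% SDS-PAGE and probed with anti-PARP-1 (1:1000), with ECL detection. The 85 kDa fragment versus the 116 kDa intact band was the apoptosis marker.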
For orientation: A western blot detects proteins with antibodies after separation by electrophoresis.

The test system of test [8] is HL-60. As to the kind of experiment: Induction of apoptosis in human HL60 cells assessed as induction of DNA cleavage at 10 uM after 12 hrs by gel electrophoresis. In kind it is functional, cell-based. In short, it runs like this: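 HL-60 cells (1×10^6) were lysed in Tris pH 8.0/EDTA/0.5% SDS with RNase A for 1 h at 37 °C, then proteinase K for 2 h at 50 °C. DNA was phenol-chloroform extracted and run on 2% agarose with ethidium bromide staining. The legend gives 24 h treatment while the text gives 12 h.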

Test [9] has as its system HL-60. As to the kind of experiment: Induction of apoptosis in human HL60 cells assessed as morphological changes at 30 uM after 12 hrs by Hoechst 33258 staining based fluorescence microscopy. In kind it is functional, cell-based. In outline: as §1
Test [10] relates to HL-60. As to the kind of experiment: Induction of apoptosis in human HL60 cells assessed as induction of PARP1 cleavage after 6 hrs by Western blot. The format is functional, cell-based. In outline: as §3

By IC50 is commonly meant the concentration needed to halve the response being measured.

The structures appear in SMILES notation. Active and inactive are the calls of the source. The rule behind the calls is not given here.

As to `COc1ccc(-c2oc3c(C)c(O)c(C)c(O)c3c(=O)c2OC)cc1`, the Activity result in the test on HL-60 [1] is “Dose-dependent effect”; with HL-60 [2] it was 47.8%. For the same compound, the “fold change (FC)” value with HL-60 [3] was found to be 3.7; in the test with HL-60 [4], 1.9. This compound came in with an IC50 with HL-60 [5] of 1.7 µM. For the same compound, the result with HL-60 [6], with HL-60 [7], with HL-60 [8], with HL-60 [9] and in the test on HL-60 [10] was Active.
As to `COc1c(-c2ccc(O)cc2)oc2c(C)c(O)c(C)c(O)c2c1=O`, the Activity entry in the test with HL-60 [1] was “Dose-dependent effect”; with HL-60 [2], 26.6%. In the test on HL-60 [5], this compound displayed an IC50 of 7.4 µM. For the same compound, the result with HL-60 [6], in the test with HL-60 [7], in the test on HL-60 [8] and in the test with HL-60 [9] was Active.

(Values after ChEMBL document CHEMBL1151161, “Isolation from Eucalyptus occidentalis and identification of a new kaempferol derivative that induces apoptosis in human myeloid leukemia cells” (J Nat Prod, 2004).)
